Experimental data as given in ChEMBL document CHEMBL1128566, “Inhibition of human neutrophil elastase. 3. An orally active enol acetate prodrug” (J Med Chem, 1995).

Tests used:
[1] = target: T1, Neutrophil elastase (Homo sapiens, UniProt P08246); test: Binding affinity for purified Human neutrophil elastase was determined in vitro.
T1 sequence (P08246 whole entry): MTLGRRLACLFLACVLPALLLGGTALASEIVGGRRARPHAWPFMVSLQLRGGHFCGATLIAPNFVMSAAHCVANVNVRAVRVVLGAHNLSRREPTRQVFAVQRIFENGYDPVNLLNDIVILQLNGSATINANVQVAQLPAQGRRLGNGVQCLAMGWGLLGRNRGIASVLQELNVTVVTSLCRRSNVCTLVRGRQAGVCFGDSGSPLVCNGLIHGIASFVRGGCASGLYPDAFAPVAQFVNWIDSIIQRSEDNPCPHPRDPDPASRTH

[2] = tested on: Cricetinae gen. sp.; test: Ability to inhibit HNE-induced pulmonary hemorrhage, was examined in vivo in hamsters, after administering the compound orally 30 min prior to intratracheal instillation of 25 microg of HNE; assay type: functional
In short: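 Hamsters dosed po at various doses 30 min before intratracheal HNE (25 μg). Killed 1 h later; trachea cannulated and lavaged three times with saline (0.04 mL/g). Hemorrhage measured as BAL hemoglobin by spectrophotometry. One-way ANOVA with Dunnett's test against vehicle-treated animals (p ≤ 0.05). ED50 extrapolated from dose-response curves.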

[3] = Half-life for the conversion of compound to ketone, was examined by 19F NMR spectroscopy in human blood plasma, at 37 degree Centigrade.; assay type: ADME, tissue-based
In short: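 Human blood plasma incubated at 37 °C. Half-life measured for conversion of enol acetate to the corresponding ketone.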

[4] = target: T1, Neutrophil elastase; test: Binding affinity for purified Human neutrophil elastase was determined in the presence of pig liver esterase, in vitro.
In short: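 Partially purified HNE assayed with 12.5 units porcine liver esterase added, at a fixed inhibitor level (66 nM, 100 nM, 133 nM or 1.67 μM, depending on compound). Time course followed; Ki taken from the final rate after the enol acetate was fully hydrolysed. Controls: elastase plus substrate, with or without esterase.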

[5] = Half-life for the conversion of compound to ketone, was examined by 19F NMR spectroscopy in USP-simulated gastric fluid, at 50 degree Centigrade.; assay type: ADME
In short: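 Simulated gastric fluid at pH 1.2 and 50 °C, followed for up to 12 h. Conversion of enol acetate to the parent ketone tracked to give a half-life.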

[6] = Half-life for the conversion of compound to ketone, was examined by 19F NMR spectroscopy in USP-simulated intestinal fluid, at 37 degree Centigrade.; assay type: ADME
In short: (§1)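 Simulated intestinal fluid at pH 7.5, held at 37 or 50 °C. Half-life taken for conversion of enol acetate to the corresponding ketone.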

[7] = Half-life for the conversion of compound to ketone, was examined by 19F NMR spectroscopy in USP-simulated intestinal fluid, at 50 degree Centigrade.; assay type: ADME; in short: as §1

Compound	Ki [1] [nM]	ED50 [2] [mg/kg]	half-life [3] [h]	Ki [4] [nM]	also measured
CC(C)[C@H](NC(=O)c1ccc(C(=O)N2CCOCC2)cc1)C(=O)N1CCC[C@H]1C(=O)NCC(=O)C(F)(F)C(F)(F)F	150000	–	–	–	–
CC(=O)O/C(=C(/NC(=O)[C@@H]1CCCN1C(=O)[C@@H](NC(=O)c1ccc(C(=O)N2CCOCC2)cc1)C(C)C)C(C)C)C(F)(F)F	–	> 75	0.25	16	half-life [5]: 41 h; half-life [6]: 2.9 h
CC(=O)O/C(=C(\NC(=O)[C@@H]1CCCN1C(=O)[C@@H](NC(=O)c1ccc(C(=O)N2CCOCC2)cc1)C(C)C)C(C)C)C(F)(F)C(F)(F)F	–	–	0.667	–	half-life [6]: 6.6 h
CC(=O)O/C(=C(/NC(=O)[C@@H]1CCCN1C(=O)[C@@H](NC(=O)c1ccc(C(=O)N2CCOCC2)cc1)C(C)C)C(C)C)C(F)(F)C(F)(F)F	> 2000	9	0.417	25	half-life [7]: 3.1 h; half-life [6]: 7.3 h
CC(C)C(=O)O/C(=C(/NC(=O)[C@@H]1CCCN1C(=O)[C@@H](NC(=O)c1ccc(C(=O)N2CCOCC2)cc1)C(C)C)C(C)C)C(F)(F)C(F)(F)F	–	–	–	25	–
CC(C)[C@H](NC(=O)OC(C)(C)C)C(=O)N1CCC[C@H]1C(=O)NC(C)(C)C(=O)C(F)(F)C(F)(F)F	> 50000	–	–	–	–
CCC(=O)O/C(=C(/NC(=O)[C@@H]1CCCN1C(=O)[C@@H](NC(=O)c1ccc(C(=O)N2CCOCC2)cc1)C(C)C)C(C)C)C(F)(F)C(F)(F)F	–	–	–	25	–
CC(C)=C(NC(=O)[C@@H]1CCCN1C(=O)[C@@H](NC(=O)c1ccc(C(=O)N2CCOCC2)cc1)C(C)C)C(=O)C(F)(F)C(F)(F)F	8000	–	–	–	–
CC(=O)O/C(=C(/NC(=O)[C@@H]1CCCN1C(=O)[C@@H](NC(=O)c1ccc(C(=O)NS(=O)(=O)c2ccc(Cl)cc2)cc1)C(C)C)C(C)C)C(F)(F)F	320	> 50	0.167	3	half-life [7]: 1.2 h
CC(C)C(NC(=O)[C@@H]1CCCN1C(=O)[C@@H](NC(=O)c1ccc(C(=O)N2CCOCC2)cc1)C(C)C)C(=O)C(F)(F)F (some centres not stated)	–	> 50	–	–	–
CC(C)C(NC(=O)[C@@H]1CCCN1C(=O)[C@@H](NC(=O)c1ccc(C(=O)N2CCOCC2)cc1)C(C)C)C(=O)C(F)(F)C(F)(F)F (some centres not stated)	–	15	–	–	–
CC(=O)O/C(=C(/NC(=O)[C@@H]1CCCN1C(=O)[C@@H](NC(=O)N1CCOCC1)C(C)C)C(C)C)C(F)(F)F	6300	–	–	150	–
